Results taken from ChEMBL document CHEMBL1146364, “High-throughput assay for the identification of Hsp90 inhibitors based on Hsp90-dependent refolding of firefly luciferase” (Bioorg Med Chem, 2007).
Active and inactive are the calls of the source. The rule behind the calls is not given here.

Tests used:
MCF7 [1] = test: Antiproliferative activity against MCF7 cells after 72 hrs; type: functional, cell-based; details: Homo sapiens, MCF7, 72 h
Method in brief: (§1)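 Seeded at 2000 cells/well and left to attach overnight at 37 °C, 5% CO2. MCF-7 cells kept in 1:1 DMEM:Ham's F-12 with non-essential amino acids, 2 mM L-glutamine, pen/strep and 10% FBS. SkBr3 cells kept in McCoy's 5A with the same supplements. Compounds added over a range of concentrations in DMSO (1% final). After 72 h, viable cells counted by MTS/PMS. 1% DMSO wells set as 100% proliferation.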

[2] = (§2) Inhibition of Hsp90-dependent luciferase renaturation in rabbit reticulocyte after 30 mins by luciferase refolding assay; set-up: species or system Oryctolagus cuniculus
Method in brief: (§3)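 Luciferase in stability buffer (0.5 mg/mL) heat-denatured at 41 °C for 10 min. Compound in DMSO (1 μL) mixed with cold mix (Tris pH 7.7, Mg(OAc)2, KCl, ATP, creatine phosphate), creatine phosphokinase and denatured luciferase. Started with rabbit reticulocyte lysate diluted in 20 mM Tris-HCl pH 7.4/75 mM KCl. Ran 30 min at 25 °C, then luciferin/ATP buffer added and light read over 10 s. IC50 taken against DMSO control. Triplicates, at least two experiments.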

SK-BR-3 [3] = test: Induction of Hsp90-dependent Her2 protein degradation in Skbr3 cells after 24 hrs by ELISA; type: functional, cell-based; details: Homo sapiens, SK-BR-3, 24 h
Method in brief: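 SkBr3 cells seeded at 3000/well and attached overnight, then exposed to compounds at varying concentrations for 24 h. Cell number checked under the microscope against DMSO wells. Cells then washed, fixed and permeabilized in −20 °C methanol, and blocked with 5% BSA/PBST. Probed overnight at 4 °C with rabbit anti-Her2 (1:500), then with HRP anti-rabbit IgG (1:1000) for 2 h. Read by chemiluminescence.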

MCF7 [4] = test: Induction of AKT degradation in MCF7 cells; type: functional, cell-based; details: Homo sapiens
Method in brief: (§4)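 MCF-7 cells seeded at 1×10^6 per dish and attached overnight. Compound added at varying concentrations for 36 h at 37 °C, 5% CO2. Client protein loss assessed by western blot. Controls: GA 500 nM and DMSO.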

SK-BR-3 [5] = test: Antiproliferative activity against SkBr3 cells after 72 hrs; type: functional, cell-based; details: Homo sapiens, SK-BR-3, 72 h; method in brief: as §1
MCF7 [6] = test: Induction of Her2 degradation in MCF7 cells; type: functional, cell-based; details: Homo sapiens; method in brief: as §4
MCF7 [7] = test: Induction of Raf1 degradation in MCF7 cells; type: functional, cell-based; details: Homo sapiens; method in brief: as §4
Oryctolagus cuniculus = species: Oryctolagus cuniculus; test: as §2; method in brief: as §3

Row | Structure (SMILES) | IC50 (MCF7 [1]) [µM] | IC50 [2] [µM] | IC50 (SK-BR-3 [3]) [µM] | IC50 (SK-BR-3 [5]) [µM] | Activity (Oryctolagus cuniculus) | Activity (MCF7 [4]) | Activity (MCF7 [6]) | Activity (MCF7 [7])
1 | CCOc1ccc(Nc2nc(-c3sc(NC(C)=O)nc3C)cs2)cc1 | 2.1 | 1.9 | 12.5 | 15 |  | Active | Active | Active
2 | COc1ccc(/C=C2/SC(=O)NC2=O)cc1OC | > 100 | 190 | > 100 | > 100 |  |  |  | 
3 | COc1ccc(C(=O)/C=C(\C)Nc2ccccc2O)cc1 | > 100 | 15 | 21.3 | 25 |  |  |  | 
4 | C=CCOc1ccccc1/C=C1\C(=O)N(c2cccc(Cl)c2)N=C1C | 34 | 4.5 | 51.6 | 39 |  |  |  | 
5 | Nc1ncc(-c2cccs2)s1 | > 100 | 55 | > 100 | > 100 |  |  |  | 
6 | CC1=NN(c2ccc(Cl)cc2)C(=O)C1 | > 100 | 2.1 | > 100 | > 100 |  |  |  | 
7 | CCc1ccc(O)c(/N=C/c2cccc(C)c2O)c1 | 25 | 7 | 8.9 | 9 |  |  |  | 
8 | O=C(CSc1nnnn1-c1ccc(F)cc1F)Nc1ccc2c(c1)OCCO2 | > 100 | 4.4 | > 100 | > 100 |  |  |  | 
9 | Cc1c(Cc2ccccc2)sc(NC(=O)c2ccc([N+](=O)[O-])cc2)c1C(N)=O | 41 |  | 64 | 55 | inactive |  |  | 

Now from value to compound, other results behind:

Row | IC50 (MCF7 [1]) [µM] | IC50 [2] [µM] | IC50 (SK-BR-3 [3]) [µM] | IC50 (SK-BR-3 [5]) [µM] | Activity (Oryctolagus cuniculus) | Structure (SMILES) | Activity (MCF7 [4]) | Activity (MCF7 [6]) | Activity (MCF7 [7])
10 | 3 | 16 | 4.4 | 2.4 |  | CCOC(=O)Oc1ccc2c(c1)C(C)=CC(C)(C)N2 | Active | Active | Active
11 | 19 | 120 | 4.7 | 7.8 |  | Oc1ccc(O)c(SCCCCN2CCOCC2)c1 |  |  | 
12 | 44 | 15 | 61 | 55 |  | Cc1nc(N)sc1-c1csc(Nc2ccccc2)n1 |  |  | 
13 | 93 | 23 | 44 | 76 |  | CCNC(=O)c1c(N)sc2c1CCCCC2 |  |  | 
14 | > 100 | 15 | > 100 | > 100 |  | CSc1nnc2c(n1)OC=Nc1ccccc1-2 |  |  | 
15 | > 100 | 0.12 | > 100 | > 100 |  | Cc1cc2nn(-c3ccc(Cl)cc3)nc2cc1NC(=O)C(C)C |  |  | 
16 | 9.1 | 6.7 | 10.9 | 15 |  | Cc1ccc(Nc2cc(C)c(O)c(C)c2)cc1 |  |  | 
17 | > 100 | 13 | 67 | 42 |  | N#CC1=C(N)N2C(=C(C#N)C1c1cccs1)Sc1ccccc12 (stereo unspecified) |  |  | 
18 | > 100 |  | > 100 | > 100 | inactive | CCOc1ccccc1NC(=O)CSc1ccccn1 |  |  | 
19 | 4 | 36 | 33 | 23 |  | Oc1c(C(Nc2cccc(Cl)c2)c2ccncc2)ccc2cccnc12 (stereo unspecified) |  |  | 
20 | > 100 | 22 | > 100 | > 100 |  | COc1ccccc1CNC(=O)c1ccc(C)cc1 |  |  | 
